Each block holds one compound with its values, some of them ahead of it. Calls of active or inactive are those of the source. No cut-off for these calls is given here.
What was measured:
[1] = biological target: Tumour suppressor p53/oncoprotein Mdm2 (Homo sapiens, UniProt Q00987); assay: Inhibition of human MDM2 (1 to 125 residues) and p53 (unknown origin) interaction pre-incubated for 20 mins before peptide-2-biot addition and measured after 3 hrs by HTRF assay; assay type: protein assay
SJSA-1 = assay: Antiproliferative activity against human SJSA1 cells expressing wild type p53 incubated for 72 hrs by MTS assay; assay type: functional, cell-based; details: SJSA-1, 72 h
Procedure, shortened: (§1)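 Cells treated with compound for 72 h; IC50 fitted to polynomial curves from three separate experiments, reported as average with standard deviation. HCT116 p53 −/− is an isogenic p53 knockout line. H1299 carries a homozygous partial deletion of the p53 gene and expresses no p53 protein.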

HCT-116 [2] = assay: Antiproliferative activity against human HCT116 cells expressing wild type p53 incubated for 72 hrs by MTS assay; assay type: functional, cell-based; details: HCT-116, 72 h; procedure, shortened: as §1
NCI-H1299 = assay: Antiproliferative activity against p53 -/- human NCI-H1299 cells incubated for 72 hrs by MTS assay; assay type: functional, cell-based; details: NCI-H1299, 72 h; procedure, shortened: as §1
HCT-116 [3] = assay: Antiproliferative activity against p53 -/- human HCT116 cells incubated for 72 hrs by MTS assay; assay type: functional, cell-based; details: HCT-116, 72 h; procedure, shortened: as §1
[4] = biological target: T1, Tumour suppressor p53/oncoprotein Mdm2 (Homo sapiens) (UniProt P04637+Q00987); assay: Inhibition of MDM2/p53 interaction in human HCT116 cells expressing wild type p53 assessed as increase in p53 activation at 10 uM incubated for 6 hrs by Western blot method; assay type: cell-based
Procedure, shortened: (§2)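 HCT116 cells, p53 +/+ and isogenic p53 −/−, treated with compound at 10 μM for 6 h. Lysates probed by Western blot for p53, MDM2 and p21 protein levels. Actin served as the loading control.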

[5] = biological target: T1, Tumour suppressor p53/oncoprotein Mdm2 (Homo sapiens); assay: Inhibition of MDM2/p53 interaction in human HCT116 cells deficient in p53 assessed as increase in p21 protein levels at 10 uM incubated for 6 hrs by Western blot method; assay type: cell-based; procedure, shortened: as §2
[6] = biological target: T1, Tumour suppressor p53/oncoprotein Mdm2 (Homo sapiens); assay: Inhibition of MDM2/p53 interaction in human HCT116 cells deficient in p53 assessed as increase in p53 activation at 10 uM incubated for 6 hrs by Western blot method; assay type: cell-based; procedure, shortened: as §2
[7] = biological target: T1, Tumour suppressor p53/oncoprotein Mdm2 (Homo sapiens); assay: Inhibition of MDM2/p53 interaction in human HCT116 cells deficient in p53 assessed as increase in MDM2 protein levels at 10 uM incubated for 6 hrs by Western blot method; assay type: cell-based; procedure, shortened: as §2
[8] = biological target: T1, Tumour suppressor p53/oncoprotein Mdm2 (Homo sapiens); assay: Inhibition of MDM2/p53 interaction in human HCT116 cells expressing wild type p53 assessed as increase in MDM2 protein levels at 10 uM incubated for 6 hrs by Western blot method; assay type: cell-based; procedure, shortened: as §2
[9] = biological target: T1, Tumour suppressor p53/oncoprotein Mdm2 (Homo sapiens); assay: Inhibition of MDM2/p53 interaction in human HCT116 cells expressing wild type p53 assessed as increase in p21 protein levels at 10 uM incubated for 6 hrs by Western blot method; assay type: cell-based; procedure, shortened: as §2

T1 sequence (P04637 whole entry, looked up): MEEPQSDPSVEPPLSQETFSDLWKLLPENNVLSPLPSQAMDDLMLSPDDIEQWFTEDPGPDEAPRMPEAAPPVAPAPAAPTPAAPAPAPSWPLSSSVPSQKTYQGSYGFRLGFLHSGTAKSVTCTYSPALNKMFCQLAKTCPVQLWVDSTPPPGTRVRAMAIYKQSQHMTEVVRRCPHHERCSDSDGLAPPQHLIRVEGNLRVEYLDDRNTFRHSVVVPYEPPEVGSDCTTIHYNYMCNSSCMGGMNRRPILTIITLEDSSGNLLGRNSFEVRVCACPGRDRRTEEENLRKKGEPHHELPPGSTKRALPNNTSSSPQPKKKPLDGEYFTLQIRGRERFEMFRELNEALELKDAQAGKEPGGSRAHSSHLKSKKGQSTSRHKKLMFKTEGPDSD
T1 sequence (Q00987 whole entry, looked up): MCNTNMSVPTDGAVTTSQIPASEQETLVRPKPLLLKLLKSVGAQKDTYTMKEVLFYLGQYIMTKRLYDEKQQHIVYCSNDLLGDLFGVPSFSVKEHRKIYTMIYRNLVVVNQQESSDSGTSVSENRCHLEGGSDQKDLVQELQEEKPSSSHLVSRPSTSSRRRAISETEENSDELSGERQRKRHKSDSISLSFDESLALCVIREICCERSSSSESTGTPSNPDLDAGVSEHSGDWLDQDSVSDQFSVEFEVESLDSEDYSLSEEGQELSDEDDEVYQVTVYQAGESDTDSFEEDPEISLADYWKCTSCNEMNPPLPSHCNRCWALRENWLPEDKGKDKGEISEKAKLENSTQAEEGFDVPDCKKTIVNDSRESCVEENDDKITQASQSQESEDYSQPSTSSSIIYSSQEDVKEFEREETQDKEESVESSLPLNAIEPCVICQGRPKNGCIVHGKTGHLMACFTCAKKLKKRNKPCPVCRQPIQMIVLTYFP
Chain of Tumour suppressor p53/oncoprotein Mdm2 (P04637 whole entry, the tested form may be a part): as the sequence (P04637 whole entry, looked up) above
Chain of Tumour suppressor p53/oncoprotein Mdm2 (Q00987 whole entry, the tested form may be a part): as the sequence (Q00987 whole entry, looked up) above

Structure (SMILES): CC(C)(C)CC1C=C(C(=O)NCCN2CCOCC2)C(c2cccc(Cl)c2F)C12C(=O)Nc1cc(Cl)ccc12 (single isomer, unassigned; (-))
- IC50 [1]: 1140 nM

Structure (SMILES): CC(C)(C)C[C@H]1C=C(C(=O)NCCN2CCOCC2)[C@@H](c2cccc(Cl)c2F)[C@]12C(=O)Nc1cc(Cl)ccc12 (racemic)
- IC50 [1]: 3680 nM

Structure (SMILES): CC(C)(C)C[C@@H]1C=C(C(=O)O)[C@H](c2cccc(Cl)c2F)[C@]12C(=O)Nc1cc(Cl)ccc12 (racemic)
- IC50 (SJSA-1): 7440 nM
- IC50 (HCT-116 [2]): 10500 nM
- IC50 (NCI-H1299): > 20000 nM
- IC50 [1]: 10.1 nM
- IC50 (HCT-116 [3]): > 20000 nM

Structure (SMILES): CC(C)(C)CC1C=C(C(=O)O)C(c2cccc(Cl)c2F)C12C(=O)Nc1cc(Cl)ccc12 (single isomer, unassigned; (+)) [listing 1 of 2 here]
- inhibition [4]: Active
- inhibition [5]: inactive
- inhibition [6]: inactive
- inhibition [7]: inactive
- inhibition [8]: Active
- inhibition [9]: Active

Structure (SMILES): CC(C)(C)CC1C=C(C(=O)O)C(c2cccc(Cl)c2F)C12C(=O)Nc1cc(Cl)ccc12 (single isomer, unassigned; (+)) [listing 2 of 2 here]
- IC50 (SJSA-1): 7800 nM
- IC50 (HCT-116 [2]): 11600 nM
- IC50 (NCI-H1299): > 20000 nM
- IC50 [1]: 3.1 nM
- IC50 (HCT-116 [3]): > 20000 nM

Structure (SMILES): COc1ccc(C2=N[C@@H](c3ccc(Cl)cc3)[C@@H](c3ccc(Cl)cc3)N2C(=O)N2CCNC(=O)C2)c(OC(C)C)c1 [NUTLIN-3]
- IC50 (SJSA-1): 1440 nM
- IC50 (HCT-116 [2]): 1300 nM
- IC50 (NCI-H1299): 10400 nM
- IC50 (HCT-116 [3]): > 20000 nM

Structure (SMILES): CC(C)(C)C[C@@H]1C=C(C(=O)N[C@H]2CC[C@H](O)CC2)[C@H](c2cccc(Cl)c2F)[C@]12C(=O)Nc1cc(Cl)ccc12 (racemic)
- IC50 [1]: 619 nM

Structure (SMILES): CC(C)(C)CC1C=C(C(=O)NC2CCC(O)CC2)C(c2cccc(Cl)c2F)C12C(=O)Nc1cc(Cl)ccc12 (single isomer, unassigned; (-))
- IC50 [1]: 3720 nM

Structure (SMILES): CC(C)(C)CC1C=C(C(=O)NCCN2CCOCC2)C(c2cccc(Cl)c2F)C12C(=O)Nc1cc(Cl)ccc12 (single isomer, unassigned; (+)) [listing 1 of 2 here]
- inhibition [4]: Active
- inhibition [5]: inactive
- inhibition [6]: inactive
- inhibition [7]: inactive
- inhibition [8]: Active
- inhibition [9]: Active

Structure (SMILES): CC(C)(C)CC1C=C(C(=O)NCCN2CCOCC2)C(c2cccc(Cl)c2F)C12C(=O)Nc1cc(Cl)ccc12 (single isomer, unassigned; (+)) [listing 2 of 2 here]
- IC50 (SJSA-1): 960 nM
- IC50 (HCT-116 [2]): 2920 nM
- IC50 (NCI-H1299): 9730 nM
- IC50 [1]: 23.7 nM
- IC50 (HCT-116 [3]): > 20000 nM

Structure (SMILES): CC(C)(C)C[C@@H]1C=C(C(=O)NCCN2CCOCC2)[C@@H](c2cccc(Cl)c2F)[C@]12C(=O)Nc1cc(Cl)ccc12 (racemic)
- IC50 [1]: 3380 nM

Structure (SMILES): CC(C)(C)C[C@H]1C=C(C(=O)NCCN2CCOCC2)[C@H](c2cccc(Cl)c2F)[C@]12C(=O)Nc1cc(Cl)ccc12 (racemic)
- IC50 [1]: 739 nM

Structure (SMILES): CC(C)(C)C[C@@H]1C=C(C(=O)NCCN2CCOCC2)[C@H](c2cccc(Cl)c2F)[C@]12C(=O)Nc1cc(Cl)ccc12 (racemic)
- IC50 (SJSA-1): 7500 nM
- IC50 (HCT-116 [2]): 4840 nM
- IC50 (NCI-H1299): > 20000 nM
- IC50 [1]: 33 nM
- IC50 (HCT-116 [3]): > 20000 nM

Structure (SMILES): CC(C)(C)CC1C=C(C(=O)O)C(c2cccc(Cl)c2F)C12C(=O)Nc1cc(Cl)ccc12 (stereo in doubt; (-)-8')
- IC50 [1]: 538 nM

Second part, the compound after the results:

- IC50 [1]: 655 nM
Structure (SMILES): CC(C)(C)CC1C=C(C(=O)Nc2ccc(C(=O)O)cc2)C(c2cccc(Cl)c2F)C12C(=O)Nc1cc(Cl)ccc12 (single isomer, unassigned; (+))

- IC50 [1]: 1260 nM
Structure (SMILES): CC(C)(C)C[C@@H]1C=C(C(=O)N[C@H]2C[C@@](C)(O)C2)[C@H](c2cccc(Cl)c2F)[C@]12C(=O)Nc1cc(Cl)ccc12 (racemic)

- IC50 [1]: 3030 nM
Structure (SMILES): CC(C)(C)CC1C=C(C(=O)NC2CC(C)(O)C2)C(c2cccc(Cl)c2F)C12C(=O)Nc1cc(Cl)ccc12 (single isomer, unassigned; (-))

- IC50 [1]: 712 nM
Structure (SMILES): CC(C)(C)CC1C=C(C(=O)NC2CC(C)(O)C2)C(c2cccc(Cl)c2F)C12C(=O)Nc1cc(Cl)ccc12 (single isomer, unassigned; (+))

- IC50 [1]: 303 nM
Structure (SMILES): CC(C)(C)CC1C=C(C(=O)NC2CCC(O)CC2)C(c2cccc(Cl)c2F)C12C(=O)Nc1cc(Cl)ccc12 (single isomer, unassigned; (+))

- IC50 [1]: 350 nM
Structure (SMILES): CC(C)(C)C[C@@H]1C=C(C(=O)Nc2ccc(C(=O)O)cc2)[C@H](c2cccc(Cl)c2F)[C@]12C(=O)Nc1cc(Cl)ccc12 (racemic)

- IC50 [1]: 1040 nM
Structure (SMILES): CC(C)(C)CC1C=C(C(=O)Nc2ccc(C(=O)O)cc2)C(c2cccc(Cl)c2F)C12C(=O)Nc1cc(Cl)ccc12 (single isomer, unassigned; (-))

From ChEMBL document CHEMBL4196214, “Inhibition of p53-Murine Double Minute 2 (MDM2) Interactions with 3,3'-Spirocyclopentene Oxindole Derivatives” (J Med Chem, 2018)
